Results taken from the EternaBench riboswitch data.

System: MS2 coat protein
Assay: apparent Kd, MS2 coat protein; higher = weaker binding; RNA-MaP array
In short: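 Apparent Kd values come from the median of binding-curve fits to single clusters. To obtain them, designed RNAs transcribed on an Illumina sequencing chip from sequenced DNA templates were incubated at room temperature with fluorescently labeled MS2 coat protein at 1.5 nM to 3 μM, with or without input ligand, for 0.8–1.5 h at the lowest and 10–20 min at the highest concentrations. Designs measured on fewer than 10 clusters were excluded.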

[1] = designed as: ON switch for flavin mononucleotide, no ligand
[2] = ligand present: flavin mononucleotide, designed as: ON switch for flavin mononucleotide
[3] = designed as: OFF switch for flavin mononucleotide, no ligand
[4] = ligand present: flavin mononucleotide, designed as: OFF switch for flavin mononucleotide
[5] = designed as: ON switch for theophylline, no ligand
[6] = ligand present: theophylline, designed as: ON switch for theophylline
[7] = designed as: OFF switch for tryptophan, no ligand
[8] = ligand present: tryptophan, designed as: OFF switch for tryptophan

UUGCUAACAGUAGGAUAUUCAAAACAGCGUGAGGAAGAAGGACUAGCGACUUCGUGACAUGAGGAUCACCCAUGUGUAAGGCCA
apparent Kd [1]: 12.5 nM | apparent Kd [2]: 9.89 nM

UCUCAGUGAGGAUAUCGAACAGACCUUUGUGUGCUAAUUUUCGAGAAGGCACAUGAGGAUCACCCAUGUGACUC
apparent Kd [3]: 54.6 nM | apparent Kd [4]: 49.7 nM

CUUACACAUGAGGAUCACCCAUGUCAUGAUACCAGCCAAUACACUGGCCCUUGGCAGCAUCUCAGCCUCAGCUACAUUGACUGAC
apparent Kd [5]: 19.9 nM | apparent Kd [6]: 27.1 nM

UCGCCAUUGACGGCCGCCACUCAAUGGUCUUCUCUGAACAUAAUUAACAUGAGGAUCACCCAUGUGAGGACCGGGUCGGUUAGAC
apparent Kd [7]: 19.5 nM | apparent Kd [8]: 32.3 nM

GUUCGCUGAGGAUAUACAUGAGGAUCACCCAUGUUCAAGUCUCGUGACUGUUCCCAGCGUAGAAGGCAGCGGUG
apparent Kd [3]: 7.62 nM | apparent Kd [4]: 8.85 nM

AUCGCGACCCAGAAGGGAAGUCGGUGAAGCGGUUCAGGAUAUGGGCAGAGGACAUGAGGAUCACCCAUGUGCAUGUAUUCGGCA
apparent Kd [1]: 17.2 nM | apparent Kd [2]: 13.7 nM

AAAAUAGCAGGAUAUACAUGAGGAUCACCCAUGUCAAGACAGCACGGUGCAAGGUAGGGUAGAAGGGCUAAUUG
apparent Kd [3]: 22.8 nM | apparent Kd [4]: 30.1 nM

GUGAGACAUGAGGAUCACCCAUGUUAGGAUAUUAAACUGGUUUAGUCUGUGACCGACGUAAGAAGGAACUUGAU
apparent Kd [3]: 13.1 nM | apparent Kd [4]: 11.7 nM

UAGACAAAACAGAAGGAAUGAAGUAGAACAACAAUAGGAUAUGUAUAAAAGUAUACAUGAGGAUCACCCAUGUUACCAACAUGA
apparent Kd [1]: 11.3 nM | apparent Kd [2]: 9.34 nM

CAUCGGGCGGUAAAUGGCGGGUACGGUGAUACCAGUUUUUGAUUUAACCCUUGGCAGCACUAUACAUGAGGAUCACCCAUGUAAU
apparent Kd (designed as: OFF switch for theophylline, no ligand): 17.9 nM | apparent Kd (ligand present: theophylline, designed as: OFF switch for theophylline): 30 nM

CUCAAGUAAGGAUAUAUUCACGCUCGUAAUUAGUGUCGCGCAUAGAAGGUACAUGAGGAUCACCCAUGUCAUGU
apparent Kd [4]: 18.4 nM

UAAAGGUUCCAGAAGGCCACGACUCGAUCCUGUGGAGGAUAUGGGACAUGAGGAUCACCCAUGUCUGGUGGAUUACAUCCCACA
apparent Kd [1]: 20.4 nM | apparent Kd [2]: 32.2 nM

CGAUCCUUGCAGAAGGACUAAAACCAAAUACCAGUAGGAUAUGCAACAUGAGGAUCACCCAUGUGACGAAGGAUGCGGGAAAUA
apparent Kd [3]: 8.82 nM | apparent Kd [4]: 8.69 nM

UCAGCACAUGAGGAUCACCCAUGUCGUGAUACCAGCCUGUGCGAAGGCCCUUGGCAGCACAGUCCCGAUUUGCUUAUAUGCACUU
apparent Kd [5]: 35.7 nM | apparent Kd [6]: 36.9 nM

UGGAAUGUGCAAGGAUAUUGGCGGUGUGGAAUAGAAUCACUCGAACAUGAGGAUCACCCAUGUUGCAAGAAGGUGCGGGAACGA
apparent Kd [3]: 38.2 nM | apparent Kd [4]: 33.5 nM

UAGAGCGGCAACAUGAGGAUCACCCAUGUGGGCGAUGAGGCUCAGGAUAUACACCACCGCUGGACGUAGAAGGGAGACUCGCCG
apparent Kd [3]: 41.1 nM | apparent Kd [4]: 20.1 nM

CGCUAAGAGCGGCACCUCCACAUGAGGAUCACCCAUGUUUGAAGAAGGCCAAUUUACGUAAGACUGGAGGAUAUUCAGGAGAGU
apparent Kd [1]: 10.1 nM | apparent Kd [2]: 5.9 nM

GUCCUUAUAACAUGAGGAUCACCCAUGUAAUUCAAUCUGCGAGAGGAUAUGUCUGAGCAUCCCACACAGAAGGCUCCGGAACAG
apparent Kd [3]: 22.8 nM | apparent Kd [4]: 20.1 nM

GAUUUUAGUGAAGGAUAUACAAACAACAUGAGGAUCACCCAUGUCUGGAAUGAUCGCAGGGCCCGGUAGAAGGUCAUCAGAAAG
apparent Kd [3]: 31.1 nM | apparent Kd [4]: 24 nM

UGUUGGGAAACAGGAUAUGAGCUUAAAGCACAAGGGAUUCGCACAUGAGGAUCACCCAUGUAACGUCAGAAGGGUUUGUUUGUA
apparent Kd [3]: 51.2 nM | apparent Kd [4]: 42.2 nM

UUAAAGGCACCUCAUGGGACUAUAAACCCGCGAGGACCGGUACGGCCGCCACUCGAAUAUCAACAUGAGGAUCACCCAUGUGGUU
apparent Kd [7]: 21.8 nM | apparent Kd [8]: 48.5 nM

ACCAUGUGACAGGAUAUGUUUCUCUCAAUAAACACAGAAGGGUCUACAUGAGGAUCACCCAUGUGUAUUCUACC
apparent Kd [3]: 72.6 nM | apparent Kd [4]: 64.3 nM

UCAUUUUCAGAAGGAUAUUUACCAGGCCAAGGUAAAGAAGGUCUAUGGGUCACUUCCUUGAUACAUGAGGAUCACCCAUGUGAA
apparent Kd [3]: 292 nM | apparent Kd [4]: 429 nM

ACAUGAGGAUCACCCAUGUUUUAUUCGAACUGGAAAUGACGUCAGGAUAUCACAAAUAGCAGCAAUGAGAAGGGACUAUAUAUG
apparent Kd [1]: 11.6 nM | apparent Kd [2]: 8.79 nM

GCUGAACAUGAGGAUCACCCAUGUCCGGAUACCAGCGGACCUCAUCGCCCUUGGCAGCCGAACCAACAGCUUGUGGUGUUCACUC
apparent Kd [5]: 35.4 nM | apparent Kd [6]: 49.9 nM

AACAUGAGGAUCACCCAUGUACACUCAAUUCGGUAUCGCUGCAAGGAUAUUCGCGUUGGAUACAUGAAGAAGGUGCCCGUACCG
apparent Kd [1]: 92 nM | apparent Kd [2]: 12.5 nM
